Assay [1] relates to 518A2. Briefly: Induction of apoptosis in human 518A2 cells assessed as appearance of intact mitochondria in cytosol at 5 uM after 18 hrs using JC1 dye relative to control. In kind it is functional. The method in brief: (§1)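 Mitochondrial membrane potential measured with JC-1. Cells exposed to 5 µM compound for 6 or 18 h, pelleted at 400 g, stained with 0.2× JC-1 at 37 °C for 15 min (HL-60) or 35 min (518A2), washed and resuspended in PBS. Red fluorescence (ex 585/em 590 nm) and green (ex 510/em 527 nm) read; red/green ratio relative to untreated controls (100%). Mean ± SD, four independent experiments.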

The subject of assay [2] is HL-60. Briefly: Cytotoxicity against human HL60 cells after 72 hrs by MTT assay. In kind it is functional, cell-based. The note with it: HL-60, 72 h. The method in brief: (§2)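 MTT assay. Cells seeded and cultured 24 h, then exposed to compound for 24, 48 or 72 h. MTT added to a final 0.05% (HL-60, 518A2) or 0.1% (KB-V1, MCF-7) for 2 h. Formazan dissolved in 10% SDS/DMSO with 0.6% acetic acid; absorbance read at 570 nm against 630 nm background. Viability taken relative to untreated controls (100%). IC50 from concentration-response curves, mean ± SD of four independent experiments.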
(In general: Tetrazolium dyes change colour on reduction, which living cells bring about.)

The nature of assay [3]: Cytotoxicity against human 518A2 cells after 72 hrs by MTT assay. In kind it is functional, cell-based. As to conditions: 518A2, 72 h. A digest of the protocol: as §2
The subject of assay [4] is HL-60. As to the kind of experiment: Cytotoxicity against human HL60 cells after 48 hrs by MTT assay. In kind it is functional, cell-based. As to conditions: HL-60, 48 h. A digest of the protocol:
as §2

For assay [5], the system named is MCF7. Briefly: Cytotoxicity against human topotecan-resistant MCF7 cells after 48 hrs by MTT assay. The note with it: MCF7, 48 h. In kind it is functional, cell-based. The method in brief:
as §2

A short description of assay [6]: Cytotoxicity against human vinblastine-resistant KBV1 cells after 48 hrs by MTT assay. In kind it is functional, cell-based. As to conditions: KB-V1, 48 h. A digest of the protocol: as §2
For assay [7], the system named is MCF7. Briefly: Cytotoxicity against human topotecan-resistant MCF7 cells after 72 hrs by MTT assay. In kind it is functional, cell-based. As to conditions: MCF7, 72 h. A digest of the protocol: as §2
In assay [8] the test system is HL-60. As to the kind of experiment: Induction of apoptosis in human HL60 cells assessed as appearance of intact mitochondria in cytosol at 5 uM after 18 hrs using JC1 dye relative to control. In kind it is functional. A digest of the protocol:
as §1

Assay [9] in a line: Cytotoxicity against human vinblastine-resistant KBV1 cells after 72 hrs by MTT assay. In kind it is functional, cell-based. The note with it: KB-V1, 72 h. The method in brief: as §2
Assay [10] concerns HL-60. As to the kind of experiment: Cytotoxicity against human HL60 cells after 24 hrs by MTT assay. In kind it is functional, cell-based. As to conditions: HL-60, 24 h. A digest of the protocol: as §2
The nature of assay [11]: Cytotoxicity against human 518A2 cells assessed as increase in ROS production at 5 uM after 72 hrs by NBT reduction assay relative to control. In kind it is functional. The method in brief: (§3)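 NBT assay. HL-60 cells (0.5×10⁶/mL) or trypsinised 518A2 cells (5×10⁴/mL) pre-incubated 24 h at 37 °C, then given compound at a final 5 µM for 24 or 72 h. Medium removed; cells incubated with 0.1% NBT for 1 h (HL-60) or 4 h (518A2). Diformazan dissolved in 2 M KOH/DMSO; A630 read against 405 nm. Given as % of untreated controls; double quadruplicates.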

Assay [12] has as its system HL-60. As to the kind of experiment: Cytotoxicity against human HL60 cells assessed as increase in ROS production at 5 uM after 72 hrs by NBT reduction assay relative to control. In kind it is functional. The method in brief: as §3
Assay [13] can be described thus: Cytotoxicity against human vinblastine-resistant KBV1 cells after 24 hrs by MTT assay. In kind it is functional, cell-based. The note with it: KB-V1, 24 h. A digest of the protocol: as §2
The subject of assay [14] is MCF7. Briefly: Cytotoxicity against human topotecan-resistant MCF7 cells after 24 hrs by MTT assay. In kind it is functional, cell-based. As to conditions: MCF7, 24 h. A digest of the protocol:
as §2

The test system of assay [15] is HL-60. Briefly: Cytotoxicity against human HL60 cells assessed as increase in ROS production at 5 uM after 24 hrs by NBT reduction assay relative to control. In kind it is functional. The method in brief: as §3
Assay [16] in a line: Cytotoxicity against human 518A2 cells after 48 hrs by MTT assay. In kind it is functional, cell-based. As to conditions: 518A2, 48 h. A digest of the protocol: as §2
The subject of assay [17] is HL-60. As to the kind of experiment: Induction of apoptosis in human HL60 cells assessed as appearance of intact mitochondria in cytosol at 5 uM after 6 hrs using JC1 dye relative to control. In kind it is functional. A digest of the protocol:
as §1

The subject of assay [18] is 518A2. Briefly: Induction of apoptosis in human 518A2 cells assessed as appearance of intact mitochondria in cytosol at 5 uM after 6 hrs using JC1 dye relative to control. In kind it is functional. A digest of the protocol:
as §1

Assay [19] is described as follows: Cytotoxicity against human 518A2 cells after 24 hrs by MTT assay. In kind it is functional, cell-based. As to conditions: 518A2, 24 h. The method in brief:
as §2

The nature of assay [20]: Cytotoxicity against human 518A2 cells assessed as increase in ROS production at 5 uM after 24 hrs by NBT reduction assay relative to control. In kind it is functional. A digest of the protocol:
as §3

The record followed here is ChEMBL document CHEMBL1157852, “Modulation of doxorubicin activity in cancer cells by conjugation with fatty acyl and terpenyl hydrazones” (Eur J Med Chem, 2010).

In general, IC50 refers to the concentration that inhibits the measured activity by half. A low value points to greater potency. Take `COc1cccc2c1C(=O)c1c(O)c3c(c(O)c1C2=O)C[C@@](O)(/C(CO)=N/NC(=O)CCCCCCCC(=O)O[C@@H]1C[C@H](C)CC[C@H]1C(C)C)C[C@@H]3O[C@H]1C[C@H](N)[C@H](O)[C@H](C)O1.Cl`: the Activity worked out at 72% in the assay with 518A2 [1]; 68% in the assay on HL-60 [8]; 1.3% in assay [11]; 6.8% in the assay on HL-60 [12]; 1% in the assay on HL-60 [15]; 84% with HL-60 [17]. In addition, the results for the Activity (in the assay with 518A2 [18]; in assay [20]) were 83% and 1.4%, respectively. For the same compound, the IC50 was 0.37 µM in the assay with HL-60 [2]; 0.46 µM in assay [3]; 0.49 µM in the assay on HL-60 [4]; 7.2 µM in the assay on MCF7 [5]; 21.5 µM in assay [6]; 4.3 µM with MCF7 [7]. In addition, the IC50 in [9] came to 21.8 µM; in the assay with HL-60 [10], 0.4 µM; in [13], 79.6 µM; with MCF7 [14], 10.2 µM; in [16] it was 0.51 µM; in assay [19] it was 0.82 µM.

With `COc1cccc2c1C(=O)c1c(O)c3c(c(O)c1C2=O)C[C@@](O)(/C(CO)=N/NC(=O)CCCCCCCCCCC(=O)O[C@H]1C[C@H]2CC[C@]1(C)C2(C)C)C[C@@H]3O[C@H]1C[C@H](N)[C@H](O)[C@H](C)O1.Cl`, the Activity in the assay with 518A2 [1] is 73%; in the assay on HL-60 [8], 65%; in [11], 3.8%; in the assay with HL-60 [12], 7.9%; in the assay with HL-60 [15] it was 1.8%; in the assay on HL-60 [17], 78%. Besides, the Activity in the assay on 518A2 [18] is reported as 66%; in assay [20], 2.7%. Further, the IC50 came to 0.13 µM in the assay with HL-60 [2]; 0.19 µM in [3]; 0.19 µM in the assay with HL-60 [4]; 3.8 µM with MCF7 [5]; 20.7 µM in [6]; 1.8 µM with MCF7 [7]. Moreover, the IC50 in [9] came out at 24.2 µM; in the assay with HL-60 [10] it was 0.23 µM; in [13], 68.8 µM; in the assay on MCF7 [14] it was 6.3 µM; in assay [16] it was 0.23 µM; in assay [19], 0.57 µM.

As to `COc1cccc2c1C(=O)c1c(O)c3c(c(O)c1C2=O)C[C@@](O)(/C(CO)=N/NC(=O)CCCCC(=O)O[C@@H]1C[C@H](C)CC[C@H]1C(C)C)C[C@@H]3O[C@H]1C[C@H](N)[C@H](O)[C@H](C)O1.Cl`, the Activity in the assay on 518A2 [1] is 79%; with HL-60 [8] it was 66%; in assay [11] it was 1.5%; in the assay on HL-60 [12], 5.7%; in the assay on HL-60 [15], 1%; with HL-60 [17] it was 93%. For the same compound, the Activity with 518A2 [18] was 82%; in assay [20], 2.2%. Also, the IC50 in the assay with HL-60 [2] was found to be 0.33 µM; in [3], 0.32 µM; with HL-60 [4] it was 0.33 µM; in the assay on MCF7 [5] it was 4.7 µM; in assay [6] it was 34.9 µM; with MCF7 [7], 2.4 µM. Besides, the IC50 was 23.3 µM in assay [9]; 0.39 µM in the assay on HL-60 [10]; above 100 µM in assay [13]; 6.7 µM with MCF7 [14]; 0.42 µM in assay [16]; 1.2 µM in assay [19].

As for `CCCCC/C=C\C/C=C\CCCCCCCC(=O)N/N=C(\CO)[C@]1(O)Cc2c(O)c3c(c(O)c2[C@@H](O[C@H]2C[C@H](N)[C@H](O)[C@H](C)O2)C1)C(=O)c1c(OC)cccc1C3=O.Cl` [DOXORUBICIN LINOLEYLHYDRAZONE HYDROCHLORIDE], the Activity in the assay on 518A2 [1] came to 97%; in the assay on HL-60 [8], 87%; in [11], 2.3%; with HL-60 [12], 1.4%; with HL-60 [15], 0.4%; with HL-60 [17], 88%. In addition, the Activity with 518A2 [18] amounted to 80%; in assay [20], 1.6%. In addition, the IC50 with HL-60 [2] came out at 3.8 µM; in [3], 1.6 µM; in the assay with HL-60 [4], 2.8 µM; in the assay with MCF7 [5] it was 20.3 µM; in [6] it was 18.7 µM; in the assay with MCF7 [7], 9.9 µM. Moreover, the IC50 in [9] amounted to 19.7 µM; in the assay on HL-60 [10], 5.6 µM; in [13], 29.6 µM; with MCF7 [14] it was 40.5 µM; in assay [16], 1.8 µM; in [19], 2.9 µM.

For `CCCCCCCC/C=C\CCCCCCCC(=O)N/N=C(\CO)[C@]1(O)Cc2c(O)c3c(c(O)c2[C@@H](O[C@H]2C[C@H](N)[C@H](O)[C@H](C)O2)C1)C(=O)c1c(OC)cccc1C3=O.Cl` [DOXORUBICIN OLEYLHYDRAZONE HYDROCHLORIDE], the Activity was 99% with 518A2 [1]; 104% in the assay with HL-60 [8]; 4.4% in assay [11]; 4% in the assay with HL-60 [12]; 0.6% in the assay on HL-60 [15]; 103% in the assay on HL-60 [17]. Besides, the Activity is given as 96% in the assay with 518A2 [18] and 2.8% in assay [20]. In addition, the IC50 with HL-60 [2] amounted to 0.56 µM; in assay [3], 0.42 µM; in the assay on HL-60 [4], 0.56 µM; in the assay with MCF7 [5], 6.2 µM; in assay [6] it was 17.7 µM; in the assay on MCF7 [7] it was 6.6 µM. Also, the IC50 in [9] worked out at 12.7 µM; with HL-60 [10] it was 1.2 µM; in assay [13] it was 32.5 µM; with MCF7 [14] it was 14.6 µM; in assay [16] it was 0.39 µM; in assay [19] it was 0.67 µM.
